Screening results from PubChem BioAssay.
The list is not random: actives were taken first. Their share in the collection is about 5.6%.
GRIN3A LBD mod: binders of NR3A ligand-binding domain, primary screen, biophysical, differential scanning fluorimetry, uHTS; NR3A LBD differential scanning fluorimetry, Tm shift; 0% = protein alone, 100% = glycine-bound protein; 340,000 tested, 2.5% active; Tm shift relative to glycine control, % at 25 µM; AID 1259313, 2017; Glutamate receptor ionotropic, NMDA 3A (GRIN3A) ligand-binding domain;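 active = melting temperature shift of at least 10% of the positive control shift, at one fixed dose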
aDG glyco act: activators of alpha-DG glycosylation, primary screen, uHTS, Pro5-aDG cells, AlphaScreen. 360,000 tested, 0.22% active. alpha-DG glycosylation AlphaScreen (IIH6); 0% Pro5, 100% B10-LARGE cell signal. AID 624168, 2012. activation, % at 10 µM;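 active = activation of at least 8% versus controls, or a plate z-score of at least 8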;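 also: Pro5 are CHO cells carrying HIG-tagged alpha-DG that lacks glycosylation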
XBP1 UPR activ: activators of adaptive XBP1 UPR arm, primary screen, cell-based, CHO-XBP1 luciferase reporter, luminescence, uHTS; AID 463104, 2010; 330,000 tested, 0.33% active; activation, % at 20 µM; IRE1-XBP1 UPR activation; percent of tunicamycin response, DMSO as zero;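 active = versus positive control, 20 µM dose yields 30% or more activation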;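 also: 100% = tunicamycin at 10 µg/mL and 0% = DMSO only wells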
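assay system = CHO-XBP1 luciferase reporter cells | amount = 1000 cells/well | buffer or medium = F12 plus 10% FBS | compound dosing = single point, 20 µM final compound, 1% DMSO | incubation = 16-18 h cell attachment at 37 °C, then 6 h compound exposure | detection = Steady-Glo luminescence read | controls = tunicamycin 10 µg/mL and vehicle-only wells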
UPR CHOP act: activators of apoptotic CHOP UPR arm, primary screen, cell-based, CHO-CHOP luciferase reporter, luminescence, uHTS; 330,000 tested, 0.34% active; UPR activation; percent of tunicamycin response over DMSO baseline; activation, % at 10 µM; AID 449763, 2010;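 active = at 10 µM dose, activation of 40% or more, normalized to positive control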;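 also: 100% = tunicamycin at 10 µg/mL and 0% = DMSO alone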
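Assay system: CHO-CHOP cells, stable luciferase reporter of PERK-eIF2a-CHOP signalling / Buffer or medium: F12 plus 10% serum / Compound dosing: one dose, 10 µM in 0.5% DMSO / Times: 6 h compound treatment, 37 °C / Technique: luciferase luminescence / Read-out: % reporter activation, DMSO baseline versus tunicamycin full activation / Benchmarks: tunicamycin and DMSO controls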
MPTP block: mitochondrial permeability transition pore inhibitors, primary screen, biochemical, isolated mouse mitochondria, absorbance | Ca2+ swelling absorbance, 30 min | inhibition, % at 10 µM | 360,000 tested, 1.4% active;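 active = inhibition of 50% or more, scaled per plate between neutral and stimulator controls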;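 also: 0% = DMSO wells given calcium and 100% = 1 mM EGTA wells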
CHOP inh: inhibitors of CHOP promoter induction, primary screen, cell-based, unfolded protein response, luciferase reporter; inhibition, % at 10 µM; AID 2732, 2010; CHO-K1 CHOP-promoter luciferase, tunicamycin-induced, 15-18 h; 220,000 tested, 3.8% active;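 active = compounds that reduced the stress-induced luciferase reporter signal by more than about 70% of percent inhibition, limit read from the data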;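 also: 0% = tunicamycin plus vehicle and 100% = wells without tunicamycin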
Numbers without * were called inactive; . = not tested or not shown.

SMILES	GRIN3A LBD mod	aDG glyco act	XBP1 UPR activ	UPR CHOP act	MPTP block	CHOP inh
CCc1ccc(NS(=O)(=O)c2ccc(OC)c3ncccc23)cc1	-1	0	0	2	-1	.
COc1cccc(CC(=O)n2nc(N)c3cc4ccc(OC)cc4nc32)c1	1	0	0	1	0	95*
CCc1ccc(/C=C2\SC(=S)N(CCCC(=O)Nc3cc(C)on3)C2=O)cc1	.	0	.	.	2	.
N#Cc1cn(CCOc2ccc(F)cc2)c2ccccc12	-4	0	-1	-2	-3	55
O=C(Nc1ccccc1)Nc1nnc(-c2cccs2)s1	22*	0	2	7	23	-23
Cc1ccc(S(=O)(=O)c2c(C)nn(C(C)(C)C)c2OC(=O)CC(C)C)cc1	0	0	-1	-1	1	80*
O=[N+]([O-])c1ccc2[nH]cc(S(=O)(=O)N3CCN(c4cccc(Cl)c4)CC3)c2c1	27*	0	-3	0	4	.
CC(C)C1C(c2ccccc2)NC(c2ccccc2)CC1(O)c1ccc(F)cc1 (stereo not given)	-3	0	-2	1	12	80*
C[C@@H]1C(c2cccc(Cl)c2)=NN(c2ccc(Br)cc2)[C@H]1C(=O)N1CCOC1=O	21*	0	-5	1	2	.
O=C1/C(=C/c2cccs2)N=C(c2cccs2)N1Nc1ccccc1	-2	0	0	0	-3	94*
CC1CCN(C(=O)Cn2nnc(-c3ccc(N)cc3)n2)CC1	-1	0	-1	0	0	.
Oc1ccc(C[C@@H](CN2CCCC2CN2C(=S)NC[C@@H]2Cc2ccccc2)N2C[C@H](Cc3ccccc3)N(CC3CCCCC3)C2=S)cc1 (stereo not given in full)	.	0	.	.	1	.
NS(=O)(=O)c1ccc(N/N=C/c2cn(-c3ccccc3)nc2-c2cccs2)cc1	34*	1	5	4	2	53
COc1ccccc1C(=O)Nc1nnc(-c2ccc3c(c2)CCCC3)o1	-9	0	-2	1	12	80*
CCOc1ccc(NC(=O)Nc2ccc3c(c2)nnn3C)cc1	16*	0	-4	2	0	22
OCc1cn(-c2ccccc2)nc1-c1ccc(-c2nn(-c3ccccc3)cc2CO)cc1	24*	0	8	15	4	88*
CCSc1nnc(NC(=O)C(C)(C(F)(F)F)C(F)(F)F)s1	-7	0	-1	-1	26	-12
CC1(C(=O)NS(=O)(=O)c2cccc(Cl)c2)CCN1C(=O)C1CCCCC1 (stereo not given)	.	1	.	.	0	.
O=C(CCS(=O)(=O)c1ccccc1)N1CCN(c2ccc(F)cc2)CC1	2	0	3	6	-1	.
COc1cc([N+](=O)[O-])ccc1-c1ccc(C(=O)Nc2ccc(NC(C)=O)cc2)o1	-5	0	.	.	1	61
CCCS(=O)(=O)NC(=O)C1(C)CCN(C(=O)c2cccc(OC(F)(F)F)c2)C1 (stereo not given)	.	0	.	.	0	.
CC(C)=CC(=O)Nc1nc2ccc([N+](=O)[O-])cc2s1	-2	0	.	.	6	28
O=Cc1ccc(-c2cccc(C(=O)O)c2)o1	-2	0	-2	2	-1	-4
COc1cc(CNc2ccc(O)cc2)cc(Br)c1OCc1ccccc1F	3	2	-1	4	5	87*
Cc1ccc(-c2nn(-c3ccccc3)cc2C(=O)Nc2cccc(S(=O)(=O)NC3=NCCC3)c2)cc1	.	0	.	.	0	.
SMILES	GRIN3A LBD mod	aDG glyco act	XBP1 UPR activ	UPR CHOP act	MPTP block	CHOP inh
C/C(=N\NC(=O)c1ccccc1O)c1ccc(NC(=O)c2ccccc2)cc1	11*	0	-3	6	-1	.
CC[C@H](C)[C@@H](C(=O)NCCCCCCCCCCC(=O)N1CCNCC1)n1cc(CCCCCN)nn1	-3	0	-4	-3	34	.
CO/N=C(\C(=O)O)c1csc(NN=C(C)C)n1	1	0	1	-1	0	-10
CS(=O)(=O)N1CCC(Oc2ccccc2C(=O)N2CCN(CC3CC3)CC2)CC1	-2	0	1	-1	0	-10
Cc1ccccc1N(CC(=O)N/N=C/c1cc(C)n(-c2ccccc2C)c1C)S(C)(=O)=O	-7	0	0	-1	4	57
Oc1cccc(/C=N/n2c(C3CCCCC3)n[nH]c2=S)c1	-3	0	3	-1	1	.
O=c1[nH][nH]c(=O)c2c1[nH]c(=S)n2Cc1ccccc1	-2	0	.	.	0	.
CCCS(=O)(=O)N1CCCC(C(=O)Oc2ccc(Cl)cc2)C1 (stereo not given)	-1	0	-1	2	-2	.
Clc1cccc(NCc2nnc(SCc3ccccc3Cl)o2)c1	-5	0	4	-2	0	68
COc1ccc(NC(=O)/C(N=Nc2cc(S(=O)(=O)Nc3ccc(OC)cc3)ccc2OC)=C(\C)O)cc1	11*	0	0	9	4	12
CCOC(=O)c1sc(NC(=O)CSc2nnnn2-c2ccccc2)nc1C	-7	0	5	-2	0	85*
COC(=O)Oc1ccc(/C=N/NC(=O)CN(c2ccccc2Cl)S(C)(=O)=O)cc1OC	2	1	-2	-2	0	21
CCCn1c(N2CCC(Cc3ccccc3)CC2)nc2c1c(=O)[nH]c(=O)n2C	-6	1	5	0	0	50
COc1cc(C(=O)O/N=C2\C=CC(=O)C=C2C)cc(OC)c1OC	0	-1	-4	12	2	94*
COC1OC(c2ccccc2)=C(c2ccc(C(N)=O)cc2)c2ccc(F)cc21 (stereo not given)	.	0	.	.	1	.
Cn1c2ccccc2c(=O)c2ccc(NCCc3cccs3)cc21	-3	1	2	0	1	.
CCCOc1ccc(C(=O)Nc2ccc(NC(=O)c3cccs3)cc2)cc1	14*	0	-8	3	-2	.
O=C(NC(=S)NNC(=O)c1ccc(Cl)cc1Cl)c1cccnc1	-2	0	-3	-1	-2	34
COc1cccc(OC)c1C(=O)Nc1ccc2nc(C)c(C)nc2c1	0	0	4	3	-1	.
Cc1cccc(C)c1NC(=O)CSc1nc(C2CC2)nc2ccccc12	0	0	1	0	0	.
Cc1ccc(C)c(NC(=O)CC2Sc3ccccc3NC2=O)c1 (stereo not given)	-1	0	.	.	0	.
